Activity calls are given as the source filed them.

Sequence of Voltage-gated potassium channel, KQT; KCNQ2(Kv7.2)/KCNQ3(Kv7.3) (O43526 whole entry): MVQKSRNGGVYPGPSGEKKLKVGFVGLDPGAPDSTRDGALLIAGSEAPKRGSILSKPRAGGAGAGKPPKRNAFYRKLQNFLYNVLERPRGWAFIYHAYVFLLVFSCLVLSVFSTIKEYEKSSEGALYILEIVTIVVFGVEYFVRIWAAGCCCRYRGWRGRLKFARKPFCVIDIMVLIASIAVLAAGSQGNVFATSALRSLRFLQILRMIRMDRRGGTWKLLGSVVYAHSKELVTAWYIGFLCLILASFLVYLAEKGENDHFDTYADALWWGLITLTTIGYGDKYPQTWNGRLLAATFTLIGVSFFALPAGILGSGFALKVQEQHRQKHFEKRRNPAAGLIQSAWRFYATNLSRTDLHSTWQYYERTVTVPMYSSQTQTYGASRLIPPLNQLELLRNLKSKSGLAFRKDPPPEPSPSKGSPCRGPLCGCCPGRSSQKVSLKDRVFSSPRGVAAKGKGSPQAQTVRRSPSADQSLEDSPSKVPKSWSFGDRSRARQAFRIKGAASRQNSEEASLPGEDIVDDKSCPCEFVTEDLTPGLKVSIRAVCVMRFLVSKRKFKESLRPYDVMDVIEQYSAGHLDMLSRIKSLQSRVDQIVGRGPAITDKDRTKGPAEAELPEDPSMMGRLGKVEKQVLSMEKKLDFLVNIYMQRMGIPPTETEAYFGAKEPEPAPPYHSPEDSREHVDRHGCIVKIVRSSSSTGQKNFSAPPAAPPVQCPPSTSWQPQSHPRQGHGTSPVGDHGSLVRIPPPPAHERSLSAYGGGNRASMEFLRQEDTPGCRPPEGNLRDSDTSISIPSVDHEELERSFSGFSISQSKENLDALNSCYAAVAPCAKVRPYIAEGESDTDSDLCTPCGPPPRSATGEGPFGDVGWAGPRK
Sequence of Voltage-gated potassium channel, KQT; KCNQ2(Kv7.2)/KCNQ3(Kv7.3) (O43525 whole entry): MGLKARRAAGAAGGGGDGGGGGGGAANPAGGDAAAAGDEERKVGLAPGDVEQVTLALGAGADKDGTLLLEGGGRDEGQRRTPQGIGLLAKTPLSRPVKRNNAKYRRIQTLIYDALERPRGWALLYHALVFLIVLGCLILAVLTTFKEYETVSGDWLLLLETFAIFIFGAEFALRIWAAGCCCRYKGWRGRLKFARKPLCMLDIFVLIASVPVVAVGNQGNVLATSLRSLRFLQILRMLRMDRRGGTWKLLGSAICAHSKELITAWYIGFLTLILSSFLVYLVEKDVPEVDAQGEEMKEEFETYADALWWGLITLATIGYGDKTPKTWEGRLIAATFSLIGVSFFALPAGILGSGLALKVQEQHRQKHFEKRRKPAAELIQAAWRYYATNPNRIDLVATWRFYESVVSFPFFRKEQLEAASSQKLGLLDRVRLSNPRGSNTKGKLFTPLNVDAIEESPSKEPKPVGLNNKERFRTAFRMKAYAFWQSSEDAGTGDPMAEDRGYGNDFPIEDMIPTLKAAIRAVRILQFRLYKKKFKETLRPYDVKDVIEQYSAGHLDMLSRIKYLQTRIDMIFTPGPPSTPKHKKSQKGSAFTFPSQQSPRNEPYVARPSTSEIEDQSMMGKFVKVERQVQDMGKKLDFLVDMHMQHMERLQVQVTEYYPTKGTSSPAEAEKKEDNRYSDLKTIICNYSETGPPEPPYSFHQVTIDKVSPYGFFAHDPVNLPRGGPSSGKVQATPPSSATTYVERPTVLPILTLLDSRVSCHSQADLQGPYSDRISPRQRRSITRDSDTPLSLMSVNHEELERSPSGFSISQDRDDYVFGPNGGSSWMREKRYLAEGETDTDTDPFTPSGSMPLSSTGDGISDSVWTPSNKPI

The subject of one assay is Mus musculus. Nature of the assay: Anticonvulsant activity against maximal electroshock-induced seizures in CD1 mouse model at 30 mg/kg, po treated 30 mins before electroshock application. In kind it is functional, organism-based. Details: dose 30 mg/kg. An outline of the steps:
(§1)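 Male CD-1 mice dosed po (10 mL/kg in 5% DMSO/95% of 0.5% HPMC/1% Tween 80) 30 min before corneal electroshock at 50 mA for 0.2 s, with 1% proparacaine in each eye. Latency to hindlimb extension recorded to 0.1 s. No extension within 6 s scored as protected (latency 6 s). Reported as protected/tested (8 per group), or EC50 derived from latency scores.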
For orientation: In the maximal electroshock model the usual endpoint is tonic extension of the hind limbs.
Consider `Cn1/c(=N/NC(=O)C23CC4CC(CC(C4)C2)C3)sc2ccc(C(F)(F)F)cc21`, for which the outcome was inactive. Still for that read-out and setting: with `Cn1/c(=N/NC(=O)C23CC4CC(CC(C4)C2)C3)sc2cc(F)ccc21` the entry was “inactive”; with `Cn1/c(=N/NC(=O)C23CC4CC(CC(C4)C2)C3)sc2cc(C(F)(F)F)ccc21`, “inactive”.

In the next assay the test system is Rattus norvegicus. Nature of the assay: Antinociceptive activity in formalin-treated Sprague-Dawley rat model assessed as reduction in hind paw flinches at 17 mg/kg, po measured during 11 to 60 mins of phase 2 flinches. On the set-up: scale not given: the % may be the effect or the level left. It counts as functional. In outline: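 Male Sprague-Dawley rats dosed po in 0.5% methylcellulose 1 h before assay. A 0.5 g metal band was glued to the right hind paw 1 h beforehand. 2.5% formalin (50 μL) was injected sc into the dorsal right hind paw. An electromagnetic detector counted flinches for 60 min; phase II is 11-60 min post-injection.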
As to `CCOC(=O)Nc1ccc(NCc2ccc(F)cc2)cc1N` [EZOGABINE], the Activity was determined as 49%.

The subject of the next assay is Mus musculus. The assay is described as follows: Anticonvulsant activity against maximal electroshock-induced seizures in CD1 mouse model at 20 mg/kg, po treated 30 mins before electroshock application. On the set-up: dose 20 mg/kg. In kind it is functional, organism-based. In outline: as §1
As to `Cn1/c(=N/NC(=O)C2CCCC2)sc2cc(OC(F)(F)F)ccc21`, the result was inactive. Turning to `Cn1/c(=N/NC(=O)C23CC4CC(CC(C4)C2)C3)sc2c(F)cccc21`, the result was inactive.

The subject of the next assay is Mus musculus. Nature of the assay: Anticonvulsant activity against maximal electroshock-induced seizures in CD1 mouse model at 30 mg/kg, ip treated 15 mins before electroshock application. In kind it is functional, organism-based. On the set-up: dose 30 mg/kg. An outline of the steps:
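Male CD-1 mice dosed ip at 30 mg/kg (10 mL/kg in 5% DMSO/95% of 0.5% HPMC/1% Tween 80) 15 min before corneal electroshock (50 mA, 0.2 s, 1% proparacaine in eyes). Hindlimb extension latency measured; no extension by 6 s counted as protected. Reported as protected/tested out of 8 mice.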
With `Cn1/c(=N/NC(=O)C23CC4CC(CC(C4)C2)C3)sc2cc(OC(F)(F)F)ccc21`, the outcome was Active.

The next assay deals with Mus musculus. The assay is described as follows: Anticonvulsant activity against maximal electroshock-induced seizures in CD1 mouse model at 10 mg/kg, po treated 30 mins before electroshock application. In kind it is functional, organism-based. Details: dose 10 mg/kg. An outline of the steps: as §1
As to `Cn1/c(=N/NC(=O)C(C)(C)C)sc2cc(OC(F)(F)F)ccc21`, the result was inactive. Same read-out and setting: with `Cn1/c(=N/NC(=O)OC(C)(C)C)sc2cc(OC(F)(F)F)ccc21` the entry was “Active”.

The test system of the next assay is Rattus norvegicus. Nature of the assay: Antinociceptive activity in formalin-treated Sprague-Dawley rat model assessed as reduction in hind paw flinches at 100 mg/kg, iv measured during 11 to 60 mins of phase 2 flinches. Details: scale not given: the % may be the effect or the level left. In kind it is functional. An outline of the steps:
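Formalin test in male Sprague-Dawley rats fitted with a 0.5 g metal band on the right hind paw. Rats received 50 μL of 2.5% formalin sc into the dorsal right hind paw and were placed unrestrained over an electromagnetic detector. Flinches were counted for 60 min, with phase II defined as 11-60 min.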
As to `NCC1(CC(=O)O)CCCCC1` [GABAPENTIN], the Activity is 61%.

The next assay has as its target Voltage-gated potassium channel, KQT; KCNQ2(Kv7.2)/KCNQ3(Kv7.3) (Homo sapiens, UniProt O43525+O43526). The assay is described as follows: Activation of KCNQ2/KCNQ3 expressed in CHO cells by isotopic efflux assay. It counts as cell-based. In outline:
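86Rb+ flux in K+-channel-expressing cells loaded by culture in 86RbCl, then washed in EBSS. Preincubated with drug (0.01-30 μM in EBSS), then efflux stimulated by submaximal KCl (generally 7-20 mM) with drug still present. Supernatant and SDS lysate counted by Cherenkov. Percent efflux normalized to high-KCl (generally 30-135 mM) maximum. EC50 from eight-point half-log curves; mean of 2-4 determinations ± SEM.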
In turn, `Cn1/c(=N/NC(=O)c2ccco2)sc2cc(OC(F)(F)F)ccc21` registered an EC50 of 500 nM.

Take `Cn1/c(=N/NC(=O)C23CC4CC(CC(C4)C2)C3)sc2cc(F)cc(F)c21`: the EC50 worked out at 160 nM. On the same count and under the same terms, with `CC(=O)N/N=c1\sc2cc(OC(F)(F)F)ccc2n1C` the figure was greater than 10000 nM; with `Cn1/c(=N/NC(=O)C23CC4CC(CC(C4)C2)C3)sc2ccccc21`, 27 nM. Same read-out and setting: with `Cn1/c(=N/NC(=O)C23CC4CC(CC(C4)C2)C3)sc2cccc(C(F)(F)F)c21` the figure was 91 nM; with `Cn1/c(=N/NC(=O)C23CC4CC(CC(C4)C2)C3)sc2c(C(F)(F)F)cccc21`, 2080 nM; with `Cn1/c(=N/NC(=O)C2CCCO2)sc2cc(OC(F)(F)F)ccc21` (centres undefined), 5570 nM. Same read-out and setting: for `Cn1/c(=N/NC(=O)C23CC4CC(CC(C4)C2)C3)sc2ccc(C(F)(F)F)cc21` the value was 53 nM; for `Cn1/c(=N/NC(=O)C(C)(C)C)sc2cc(OC(F)(F)F)ccc21`, 710 nM. With `Cn1/c(=N/NC(=O)C2CCCC2)sc2cc(OC(F)(F)F)ccc21`, the EC50 stood at 62 nM. For `Cn1/c(=N/NC(=O)OC(C)(C)C)sc2cc(OC(F)(F)F)ccc21`, the EC50 amounted to 23 nM.

`CCn1/c(=N/NC(=O)C23CC4CC(CC(C4)C2)C3)sc2ccccc21` registered an EC50 of 570 nM. `Cn1/c(=N/NC(=O)C2CCOC2)sc2cc(OC(F)(F)F)ccc21` (centres undefined) gave an EC50 of 6730 nM. Still for that read-out and setting: with `Cn1/c(=N/NC(=O)c2ccccc2)sc2cc(OC(F)(F)F)ccc21` the figure was 260 nM. Compound `Cn1/c(=N/NC(=O)C23CC4CC(CC(C4)C2)C3)sc2cccc(F)c21` displayed an EC50 of 380 nM. Same read-out and setting: with `Cn1/c(=N/NC(=O)C2CCCCC2)sc2cc(OC(F)(F)F)ccc21` the figure was 28 nM; with `Cn1/c(=N/NC(=O)C23CC4CC(CC(C4)C2)C3)oc2ccccc21`, 2700 nM. On the same count and under the same terms, with `CN(/N=c1\sc2ccccc2n1C)C(=O)C12CC3CC(CC(C3)C1)C2` the figure was greater than 10000 nM; with `Cn1/c(=N/NC(=O)C23CC4CC(CC(C4)C2)C3)sc2c(F)cccc21`, 98 nM. Turning to `Cn1/c(=N/NC(=O)c2cccc(F)c2)sc2cc(OC(F)(F)F)ccc21`, the EC50 was 100 nM. Same read-out and setting: with `Cn1/c(=N/NC(=O)C23CC4CC(CC(C4)C2)C3)sc2cc(OC(F)(F)F)ccc21` the figure was 25 nM. The same measure, in the same setting: for `Cn1/c(=N/NC(=O)C23CC4CC(CC(C4)C2)C3)sc2cc(F)ccc21` the value was 28 nM. In turn, `Cn1/c(=N/NC(=O)C23CC4CC(CC(C4)C2)C3)sc2cc(C(F)(F)F)ccc21` yielded an EC50 of 160 nM.

Consider `Cn1/c(=N/NC(=O)c2ccc(F)cc2)sc2cc(OC(F)(F)F)ccc21`, for which the EC50 came out at 44 nM. Compound `Cn1/c(=N/NC(=O)OC2CCCC2)sc2cc(OC(F)(F)F)ccc21` gave an EC50 of 29 nM. Same read-out and setting: with `Cn1/c(=N/NC(=O)C23CC4CC(CC(C4)C2)C3)sc2cc(F)c(F)cc21` the figure was 21 nM.

The test system of the next assay is Rattus norvegicus. Nature of the assay: Anticonvulsant activity in po dosed Sprague-Dawley rat assessed as inhibition of pentylenetetrazole-induced seizure treated 30 mins before PTZ challenge. It counts as functional, organism-based. An outline of the steps:
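Male Sprague-Dawley rats received compound po in 0.5% methylcellulose (1 mL/kg) 30 min before PTZ 85 mg/kg sc. Latency to tonic-clonic seizure timed from PTZ injection. No seizure within 15 min scored as protected (latency 15 min). EC50 derived from latency scores.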
For `Cn1/c(=N/NC(=O)C(C)(C)C)sc2cc(OC(F)(F)F)ccc21`, the EC50 was determined as 3.8 mg/kg.

Another assay concerns Rattus norvegicus. Nature of the assay: Analgesic activity in Sprague-Dawley rat assessed as reduction of spinal nerve ligation-induced allodynia score at 100 mg/kg, iv. It counts as functional. Details: scale not given: the % may be the effect or the level left. In outline: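 L5 spinal nerve ligation (4.0 silk, distal to DRG, halothane anesthesia) in male Sprague-Dawley rats, with 2-3 weeks recovery. Tactile allodynia read as von Frey paw withdrawal threshold on a wire mesh floor, capped at 15 g. Baseline measured right before dosing; behaviour tested 1 and 2 h after administration.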
As for `NCC1(CC(=O)O)CCCCC1` [GABAPENTIN], the Activity amounted to 70%.

Another assay deals with Rattus norvegicus. Nature of the assay: Analgesic activity in Sprague-Dawley rat assessed as reduction of spinal nerve ligation-induced allodynia score at 10 mg/kg, po. It counts as functional. On the set-up: scale not given: the % may be the effect or the level left. An outline of the steps: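 Male Sprague-Dawley rats; L5 spinal nerve tightly ligated with 4.0 silk distal to the DRG under halothane, then 2-3 weeks recovery. Dosed po in 0.5% methylcellulose. Von Frey tactile withdrawal thresholds measured on a wire mesh floor, top threshold 15 g. Baseline taken just before dosing; testing at 1 and 2 h post-dose.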
Take `CCOC(=O)Nc1ccc(NCc2ccc(F)cc2)cc1N` [EZOGABINE]: the Activity is recorded as 0%.

These data come from ChEMBL document CHEMBL1157731, “Novel KCNQ2/Q3 agonists as potential therapeutics for epilepsy and neuropathic pain” (J Med Chem, 2010).
